The record followed here is ChEMBL document CHEMBL1131948, “Design, synthesis, and evaluation of azapeptides as substrates and inhibitors for human rhinovirus 3C protease” (Bioorg Med Chem Lett, 1999).

The source made the active and inactive calls. The rule behind the calls is not given here. Where a SMILES comes first, the peptide text is derived from it. The star is where a group is joined. Boc = CC(C)(C)OC(=O)*; X1 = c1ccc(O*)cc1

Test [1] has as its target T1, Human rhinovirus A protease (Human rhinovirus sp.) (UniProt Q4U254).
T1 sequence (whole entry): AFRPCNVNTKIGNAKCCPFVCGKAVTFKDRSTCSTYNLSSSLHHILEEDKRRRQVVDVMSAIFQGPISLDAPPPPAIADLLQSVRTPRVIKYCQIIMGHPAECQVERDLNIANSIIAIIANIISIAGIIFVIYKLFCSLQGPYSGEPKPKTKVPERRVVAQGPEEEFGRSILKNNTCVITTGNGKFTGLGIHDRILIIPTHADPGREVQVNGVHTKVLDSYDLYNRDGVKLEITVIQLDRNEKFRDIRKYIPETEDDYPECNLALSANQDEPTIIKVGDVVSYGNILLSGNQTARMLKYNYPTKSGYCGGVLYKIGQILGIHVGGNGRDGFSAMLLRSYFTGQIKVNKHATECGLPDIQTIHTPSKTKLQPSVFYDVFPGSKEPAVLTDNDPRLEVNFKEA
In words: Inhibitory activity against human rhinovirus 3C protease (HRV-14 3Cpro); Inactive. The method in brief:
(§1)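 HRV-14 3C protease (0.75-3.3 µM) was preincubated with compound in 25 mM HEPES, 150 mM NaCl, 1 mM EDTA, pH 7.5, at 28-30 °C. Aliquots were taken periodically and diluted 13-fold into buffer containing 250 µM EALFQ-pNA, and absorbance was read at 405 nm. Activity is expressed relative to a no-inhibitor control, with the earliest point taken about 10-15 s after mixing.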

For test [2], the target named is T1, Human rhinovirus A protease (Human rhinovirus sp.). In words: Inhibitory activity against human rhinovirus 3C protease (HRV-14 3Cpro) at a concentration of 100 uM after 15 min of incubation. Set-up: scale not given: the % may be the effect or the level left. The method in brief: as §1
Test [3] has the same target. Briefly: Inhibitory activity against human rhinovirus 3C protease (HRV-14 3Cpro) at a concentration of 150 uM. Further details: scale not given: the % may be the effect or the level left. The method in brief:
as §1

For test [4] the target is unchanged. In words: Inhibitory activity against human rhinovirus 3C protease (HRV-14 3Cpro) at a concentration of 100 uM after 110 min of incubation. Set-up: scale not given: the % may be the effect or the level left. A digest of the protocol: as §1
The target is the same in test [5]. In words: Inhibitory activity against human rhinovirus 3C protease (HRV-14 3Cpro) at a concentration of 100 uM after 45 min of incubation. Further details: scale not given: the % may be the effect or the level left. The method in brief:
as §1

The target is the same in test [6]. In words: Inhibitory activity against human rhinovirus 3C protease (HRV-14 3Cpro) at a concentration of 150 uM after 90 min of incubation. Set-up: scale not given: the % may be the effect or the level left. A digest of the protocol:
as §1

Test [7] has the same target. Briefly: Inhibitory activity against human rhinovirus 3C protease (HRV-14 3Cpro) at a concentration of 150 uM after 60 min of incubation. Set-up: scale not given: the % may be the effect or the level left. The method in brief:
as §1

Test [8] has the same target. Briefly: Inhibitory activity against human rhinovirus 3C protease (HRV-14 3Cpro) at a concentration of 100 uM after 60 min of incubation. Further details: scale not given: the % may be the effect or the level left. A digest of the protocol:
as §1

The target is the same in test [9]. In words: Inhibitory activity against human rhinovirus 3C protease (HRV-14 3Cpro) at a concentration of 100 uM after 75 min of incubation. Further details: scale not given: the % may be the effect or the level left. The method in brief: as §1
Test [10] shares this target. In words: Inhibitory activity against human rhinovirus 3C protease (HRV-14 3Cpro) at a concentration of 150 uM after 15 min of incubation. Further details: scale not given: the % may be the effect or the level left. A digest of the protocol:
as §1

Test [11] shares this target. Briefly: Inhibitory activity against human rhinovirus 3C protease (HRV-14 3Cpro) at a concentration of 50 uM after 45 min of incubation. Further details: scale not given: the % may be the effect or the level left. The method in brief: as §1
Test [12] shares this target. In words: Inhibitory activity against human rhinovirus 3C protease (HRV-14 3Cpro) at a concentration of 100 uM. Set-up: scale not given: the % may be the effect or the level left. A digest of the protocol: as §1
For test [13] the target is unchanged. Briefly: Inhibitory activity against human rhinovirus 3C protease (HRV-14 3Cpro) at a concentration of 100 uM after 30 min of incubation. Set-up: scale not given: the % may be the effect or the level left. A digest of the protocol: as §1
Test [14] has the same target. In words: Inhibitory activity against human rhinovirus 3C protease (HRV-14 3Cpro) at a concentration of 150 uM after 75 min of incubation. Set-up: scale not given: the % may be the effect or the level left. A digest of the protocol: as §1
For test [15] the target is unchanged. Briefly: Inhibitory activity against human rhinovirus 3C protease (HRV-14 3Cpro) at a concentration of 150 uM after 110 min of incubation. Further details: scale not given: the % may be the effect or the level left. A digest of the protocol: as §1
The target is the same in test [16]. In words: Inhibitory activity against human rhinovirus 3C protease (HRV-14 3Cpro) at a concentration of 50 uM after 15 min of incubation. Further details: scale not given: the % may be the effect or the level left. A digest of the protocol: as §1
Test [17] shares this target. In words: Inhibitory activity against human rhinovirus 3C protease (HRV-14 3Cpro) at a concentration of 50 uM. Further details: scale not given: the % may be the effect or the level left. A digest of the protocol:
as §1

Test [18] shares this target. In words: Inhibitory activity against human rhinovirus 3C protease (HRV-14 3Cpro) at a concentration of 50 uM after 30 min of incubation. Further details: scale not given: the % may be the effect or the level left. The method in brief:
as §1

The target is the same in test [19]. In words: Inhibitory activity against human rhinovirus 3C protease (HRV-14 3Cpro) at a concentration of 150 uM after 30 min of incubation. Set-up: scale not given: the % may be the effect or the level left. The method in brief: as §1
Test [20] shares this target. In words: Inhibitory activity against human rhinovirus 3C protease at a concentration of 150 uM (HRV-14 3Cpro). The method in brief: as §1

For the compound `CC(C)(C)OC(=O)N[C@@H](Cc1ccccc1)C(=O)NN(CCC(N)=O)C(=O)Oc1ccccc1`, the outcome in test [1] was inactive.
Same read-out and setting: the entry for `CC(C)C[C@H](NC(=O)[C@@H](NC(=O)OC(C)(C)C)C(C)C)C(=O)N[C@@H](Cc1ccccc1)C(=O)NN(CCC(N)=O)C(=O)OCc1ccccc1` is “inactive”; for `CC(C)C[C@H](NC(=O)[C@@H](NC(=O)OC(C)(C)C)C(C)C)C(=O)N[C@@H](Cc1ccccc1)C(=O)NN(CCC(N)=O)C(=O)OCC(Cl)(Cl)Cl` it is “inactive”.
As for `CC(C)C[C@H](NC(=O)[C@@H](NC(=O)OC(C)(C)C)C(C)C)C(=O)N[C@@H](Cc1ccccc1)C(=O)NN(CCC(N)=O)C(=O)Oc1ccccc1`, the Activity in test [2] came out at 18%; in [3], 5%; in test [4], 95%; in test [5], 62%; in test [6], 70%; in [7] it was 20%. The Activity in test [8] was 90%; in [9], 95%; in [10], 10%; in test [11], 85%; in test [12] it was 18%; in [13], 28%. For the same compound, the Activity came out at 45% in test [14]; 85% in test [15]; 40% in test [16]; 23% in [17]; 75% in test [18]; 13% in test [19].
As to `CC(C)C[C@H](NC(=O)[C@@H](NC(=O)OC(C)(C)C)C(C)C)C(=O)N[C@@H](Cc1ccccc1)C(=O)NCC(=O)Oc1ccccc1` (Boc-VLFG-X1), in [20], the k was determined as 0.009 min⁻¹.
